Laboratory results reported in publication PMC6407616 (Molecular cell, 2018).

Assays:
[1] = molecular target: H3Kc9me3 601 dinucleosome with 20 bp DNA linker (Xenopus laevis); assay: negative stain electron microscopy
ZMET2 [2] = molecular target: T1, ZMET2 (Zea mays, UniProt Q9AXT8); assay: DNA methyltransferase assay on unmethylated or hemimethylated 38 bp duplexed DNA; format: biochemical; details: 300 nM 38 bp duplex; single-turnover, saturating ZMET2; no peptide; n=2
T1 sequence (Q9AXT8 1-912): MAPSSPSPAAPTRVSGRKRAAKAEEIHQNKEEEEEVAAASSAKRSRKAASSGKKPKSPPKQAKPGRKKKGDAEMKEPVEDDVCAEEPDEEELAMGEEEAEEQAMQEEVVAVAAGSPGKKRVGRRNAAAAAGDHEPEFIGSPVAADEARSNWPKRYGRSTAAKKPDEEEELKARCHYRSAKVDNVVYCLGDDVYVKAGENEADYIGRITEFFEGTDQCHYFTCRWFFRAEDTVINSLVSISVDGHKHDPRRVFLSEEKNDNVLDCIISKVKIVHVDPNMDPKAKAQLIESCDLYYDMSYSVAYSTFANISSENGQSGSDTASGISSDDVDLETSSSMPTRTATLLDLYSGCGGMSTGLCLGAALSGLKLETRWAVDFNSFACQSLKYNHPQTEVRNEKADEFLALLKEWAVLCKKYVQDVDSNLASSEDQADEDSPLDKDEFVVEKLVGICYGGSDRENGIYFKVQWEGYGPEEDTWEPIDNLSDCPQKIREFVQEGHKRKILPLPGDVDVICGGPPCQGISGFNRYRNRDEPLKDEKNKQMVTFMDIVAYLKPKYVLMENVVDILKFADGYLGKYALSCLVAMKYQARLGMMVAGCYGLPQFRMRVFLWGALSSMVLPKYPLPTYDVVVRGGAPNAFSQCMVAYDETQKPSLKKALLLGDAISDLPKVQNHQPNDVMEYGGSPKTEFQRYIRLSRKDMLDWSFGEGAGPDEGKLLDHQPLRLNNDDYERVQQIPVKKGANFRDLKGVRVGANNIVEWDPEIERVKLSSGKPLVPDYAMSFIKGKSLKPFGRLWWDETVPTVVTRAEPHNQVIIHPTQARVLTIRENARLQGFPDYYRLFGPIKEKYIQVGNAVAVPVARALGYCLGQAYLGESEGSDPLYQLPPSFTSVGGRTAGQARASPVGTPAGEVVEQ

[3] = Size-exclusion chromatography coupled to multi angle light scattering; format: physicochemical; details: 20 mM Tris-HCl pH 8.0, 150 mM NaCl, 1 mM DTT; Figure S1E
Method in brief: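 Recombinant ZMET2 was expressed with 0.2 mM IPTG at 20°C for 16–18 h, then purified by imidazole elution, TEV cleavage, Q anion exchange and Superdex 200 gel filtration. Samples were filtered and injected onto an S 050 size-exclusion column equilibrated overnight in MALS buffer. Molar mass was read by inline multi-angle light scattering with refractive index detection.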

[4] = FP binding of ZMET2 mutants to H3K9me2 tail peptides; details: in words; fluorescence polarization; n=2
H3Kc9me3 mononucleosomes = assay: FP binding of ZMET2 mutants to H3Kc9me3 mononucleosomes; set-up: species or system Xenopus laevis
naked 157 bp DNA = format: biochemical; details: in words, H3K9me0/2 peptides in trans, Figure S4E
ZMET2 [5] = molecular target: ZMET2 (Zea mays, UniProt Q9AXT8 1-912); assay: fluorescence polarization

For “full-length recombinant ZMET2 (wild type) (from UniProt Q9AXT8 1-912) (enzyme)”, the stoichiometry N (ZMET2 per dinucleosome) [1] was 1.

In the case of “unmethylated: AACGCAGCATGCGCTGCTAGC GCAGCTAGCGCTGCATG (DNA AACGCAGCATGCGCTGCTAGCGCAGCTAGCGCTGCATG; DNA, backbone not given here)”, the “rate constant, 38 bp duplexed DNA without peptide” value (ZMET2 [2]) is reported as 5.3E-5 (±1.1E-5) min^−1.

B1: ZMET2: full-length recombinant maintenance DNA methyltransferase from Zea mays (protein)
chain: MAPSSPSPAAPTRVSGRKRAAKAEEIHQNKEEEEEVAAASSAKRSRKAASSGKKPKSPPKQAKPGRKKKGDAEMKEPVEDDVCAEEPDEEELAMGEEEAEEQAMQEEVVAVAAGSPGKKRVGRRNAAAAAGDHEPEFIGSPVAADEARSNWPKRYGRSTAAKKPDEEEELKARCHYRSAKVDNVVYCLGDDVYVKAGENEADYIGRITEFFEGTDQCHYFTCRWFFRAEDTVINSLVSISVDGHKHDPRRVFLSEEKNDNVLDCIISKVKIVHVDPNMDPKAKAQLIESCDLYYDMSYSVAYSTFANISSENGQSGSDTASGISSDDVDLETSSSMPTRTATLLDLYSGCGGMSTGLCLGAALSGLKLETRWAVDFNSFACQSLKYNHPQTEVRNEKADEFLALLKEWAVLCKKYVQDVDSNLASSEDQADEDSPLDKDEFVVEKLVGICYGGSDRENGIYFKVQWEGYGPEEDTWEPIDNLSDCPQKIREFVQEGHKRKILPLPGDVDVICGGPPCQGISGFNRYRNRDEPLKDEKNKQMVTFMDIVAYLKPKYVLMENVVDILKFADGYLGKYALSCLVAMKYQARLGMMVAGCYGLPQFRMRVFLWGALSSMVLPKYPLPTYDVVVRGGAPNAFSQCMVAYDETQKPSLKKALLLGDAISDLPKVQNHQPNDVMEYGGSPKTEFQRYIRLSRKDMLDWSFGEGAGPDEGKLLDHQPLRLNNDDYERVQQIPVKKGANFRDLKGVRVGANNIVEWDPEIERVKLSSGKPLVPDYAMSFIKGKSLKPFGRLWWDETVPTVVTRAEPHNQVIIHPTQARVLTIRENARLQGFPDYYRLFGPIKEKYIQVGNAVAVPVARALGYCLGQAYLGESEGSDPLYQLPPSFTSVGGRTAGQARASPVGTPAGEVVEQ
modifications: left off: 6xHis, N-terminal, cleaved | SUMO, N-terminal, state not stated
For B1, the “oligomeric state by molar mass measurement” value [3] was “monomer”.

B2: BAHx: ZMET2 mutated in the aromatic cage of the BAH domain (W224L) (protein)
chain: MAPSSPSPAAPTRVSGRKRAAKAEEIHQNKEEEEEVAAASSAKRSRKAASSGKKPKSPPKQAKPGRKKKGDAEMKEPVEDDVCAEEPDEEELAMGEEEAEEQAMQEEVVAVAAGSPGKKRVGRRNAAAAAGDHEPEFIGSPVAADEARSNWPKRYGRSTAAKKPDEEEELKARCHYRSAKVDNVVYCLGDDVYVKAGENEADYIGRITEFFEGTDQCHYFTCRLFFRAEDTVINSLVSISVDGHKHDPRRVFLSEEKNDNVLDCIISKVKIVHVDPNMDPKAKAQLIESCDLYYDMSYSVAYSTFANISSENGQSGSDTASGISSDDVDLETSSSMPTRTATLLDLYSGCGGMSTGLCLGAALSGLKLETRWAVDFNSFACQSLKYNHPQTEVRNEKADEFLALLKEWAVLCKKYVQDVDSNLASSEDQADEDSPLDKDEFVVEKLVGICYGGSDRENGIYFKVQWEGYGPEEDTWEPIDNLSDCPQKIREFVQEGHKRKILPLPGDVDVICGGPPCQGISGFNRYRNRDEPLKDEKNKQMVTFMDIVAYLKPKYVLMENVVDILKFADGYLGKYALSCLVAMKYQARLGMMVAGCYGLPQFRMRVFLWGALSSMVLPKYPLPTYDVVVRGGAPNAFSQCMVAYDETQKPSLKKALLLGDAISDLPKVQNHQPNDVMEYGGSPKTEFQRYIRLSRKDMLDWSFGEGAGPDEGKLLDHQPLRLNNDDYERVQQIPVKKGANFRDLKGVRVGANNIVEWDPEIERVKLSSGKPLVPDYAMSFIKGKSLKPFGRLWWDETVPTVVTRAEPHNQVIIHPTQARVLTIRENARLQGFPDYYRLFGPIKEKYIQVGNAVAVPVARALGYCLGQAYLGESEGSDPLYQLPPSFTSVGGRTAGQARASPVGTPAGEVVEQ
modifications: left off: 6xHis, N-terminal, cleaved | SUMO, N-terminal, state not stated
In the case of B2, the “binding to H3K9me2 peptides relative to wild type ZMET2” value [4] is reported as “did not show a defect, showing instead modestly tighter binding” and the “affinity for H3Kc9me3 nucleosomes relative to wild type ZMET2” value (H3Kc9me3 mononucleosomes; in words, n=4) is reported as “modestly tighter affinity for H3Kc9me3 nucleosomes”.

B3: CDx: ZMET2 mutated in the aromatic cage of the CD (F441A) (protein)
chain: MAPSSPSPAAPTRVSGRKRAAKAEEIHQNKEEEEEVAAASSAKRSRKAASSGKKPKSPPKQAKPGRKKKGDAEMKEPVEDDVCAEEPDEEELAMGEEEAEEQAMQEEVVAVAAGSPGKKRVGRRNAAAAAGDHEPEFIGSPVAADEARSNWPKRYGRSTAAKKPDEEEELKARCHYRSAKVDNVVYCLGDDVYVKAGENEADYIGRITEFFEGTDQCHYFTCRWFFRAEDTVINSLVSISVDGHKHDPRRVFLSEEKNDNVLDCIISKVKIVHVDPNMDPKAKAQLIESCDLYYDMSYSVAYSTFANISSENGQSGSDTASGISSDDVDLETSSSMPTRTATLLDLYSGCGGMSTGLCLGAALSGLKLETRWAVDFNSFACQSLKYNHPQTEVRNEKADEFLALLKEWAVLCKKYVQDVDSNLASSEDQADEDSPLDKDEAVVEKLVGICYGGSDRENGIYFKVQWEGYGPEEDTWEPIDNLSDCPQKIREFVQEGHKRKILPLPGDVDVICGGPPCQGISGFNRYRNRDEPLKDEKNKQMVTFMDIVAYLKPKYVLMENVVDILKFADGYLGKYALSCLVAMKYQARLGMMVAGCYGLPQFRMRVFLWGALSSMVLPKYPLPTYDVVVRGGAPNAFSQCMVAYDETQKPSLKKALLLGDAISDLPKVQNHQPNDVMEYGGSPKTEFQRYIRLSRKDMLDWSFGEGAGPDEGKLLDHQPLRLNNDDYERVQQIPVKKGANFRDLKGVRVGANNIVEWDPEIERVKLSSGKPLVPDYAMSFIKGKSLKPFGRLWWDETVPTVVTRAEPHNQVIIHPTQARVLTIRENARLQGFPDYYRLFGPIKEKYIQVGNAVAVPVARALGYCLGQAYLGESEGSDPLYQLPPSFTSVGGRTAGQARASPVGTPAGEVVEQ
modifications: left off: 6xHis, N-terminal, cleaved | SUMO, N-terminal, state not stated
In the case of B3, the “binding to H3K9me2 peptides relative to wild type ZMET2” value [4] is reported as “significantly decreased compared to wild type ZMET2”, the “fold decrease in affinity for H3Kc9me3 nucleosomes vs wild type ZMET2” value (H3Kc9me3 mononucleosomes; fluorescence polarization, n=2) is reported as 4 fold and the “rate constant relative to wild type ZMET2, naked DNA” value (naked 157 bp DNA) is reported as “comparable to wild type ZMET2”.

B4: 38 bp unmethylated duplex (dsDNA)
DNA 1: AACGCAGCATGCGCTGCTAGCGCAGCTAGCGCTGCATG
DNA 2: CATGCAGCGCTAGCTGCGCTAGCAGCGCATGCTGCGTT
For B4, the binding signal (ZMET2 [5]) was 32 fold tighter than without H3K9me2.

B5: 38 bp hemimethylated duplex (dsDNA)
DNA 1: AACGCAGCATGCGCTGCTAGCGCAGCTAGCGCTGCATG
DNA 2: CATGCAGCGCTAGCTGCGCTAGCAGCGCATGCTGCGTT
modifications: 5mC at positions 5, 14, 23 and 32 of strand 1; complement unmethylated
In the case of B5, the binding signal (ZMET2 [5]) is reported as 36 fold tighter than without H3K9me2.
